Data reported in ChEMBL document CHEMBL2331333, “Synthesis, biological evaluation of new oxazolidino-sulfonamides as potential antimicrobial agents” (2013).
Values after ≈ are worked out from the molar mass of the structure shown. Active and inactive are the calls of the source. The calls are words filed in the database; no cut-off is given here.

Tests used:
Raoultella planticola = experiment: Antibacterial activity against Klebsiella planticola MTCC 530 at 80 ug/ml after 24 hrs by agar dilution method; format: functional, organism-based
Escherichia coli = experiment: Antibacterial activity against Escherichia coli MTCC 739 at 80 ug/ml after 24 hrs by agar dilution method; format: functional, organism-based
[1] = tested on: Mycobacterium tuberculosis; experiment: Antibacterial activity against Mycobacterium tuberculosis H37Rv at 32 ug/ml […] by agar dilution method; format: functional, organism-based
Micrococcus luteus [2] = experiment: Antibacterial activity against Micrococcus luteus MTCC 2470 at 80 ug/ml after 24 hrs by agar dilution method; format: functional, organism-based
Candida albicans [3] = experiment: Antifungal activity against Candida albicans MTCC 3017 after 48 hrs by agar dilution method; format: functional; settings: MTCC 3017, 48 h
Method in brief: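 Same disk/dilution format as the antibacterial assay, on potato dextrose agar (39 g/L). Compounds were from DMSO stock, loaded at 1 to 80 per disk, in triplicate. Plates were incubated at 28 ± 2 °C for 48 h. MIC was the lowest amount that arrested growth. Equivalent DMSO served as solvent control.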

Pseudomonas aeruginosa [4] = experiment: Antibacterial activity against Pseudomonas aeruginosa MTCC 2453 after 24 hrs by agar dilution method; format: functional; settings: MTCC 2453, 24 h
Staphylococcus aureus [5] = experiment: Antibacterial activity against Staphylococcus aureus MTCC 96 after 24 hrs by agar dilution method; format: functional; settings: MTCC 96, 24 h
Staphylococcus [6] = experiment: Antibacterial activity against Staphylococcus MLS-16 MTCC 2940 after 24 hrs by agar dilution method; format: functional; settings: MLS-16 MTCC 2940, 24 h
Bacillus subtilis [7] = experiment: Antibacterial activity against Bacillus subtilis MTCC 121 after 24 hrs by agar dilution method; format: functional; settings: MTCC 121, 24 h
Pseudomonas aeruginosa [8] = experiment: Antibacterial activity against Pseudomonas aeruginosa MTCC 2453 at 80 ug/ml after 24 hrs by agar dilution method; format: functional, organism-based
Candida albicans [9] = experiment: Antifungal activity against Candida albicans MTCC 3017 at 20 ug/ml after 24 hrs by disk diffusion method; format: functional; settings: MTCC 3017, 24 h, read-out: IZ
Pseudomonas aeruginosa [10] = experiment: Antibacterial activity against Pseudomonas aeruginosa MTCC 2453 at 20 ug/ml after 24 hrs by disk diffusion method; format: functional; settings: MTCC 2453, 24 h, read-out: IZ
Staphylococcus aureus [11] = experiment: Antibacterial activity against Staphylococcus aureus MTCC 96 at 20 ug/ml after 24 hrs by disk diffusion method; format: functional; settings: MTCC 96, 24 h, read-out: IZ
Staphylococcus [12] = experiment: Antibacterial activity against Staphylococcus MLS-16 MTCC 2940 at 20 ug/ml after 24 hrs by disk diffusion method; format: functional; settings: MLS-16 MTCC 2940, 24 h, read-out: IZ
Micrococcus luteus [13] = experiment: Antibacterial activity against Micrococcus luteus MTCC 2470 at 20 ug/ml after 24 hrs by disk diffusion method; format: functional; settings: MTCC 2470, 24 h, read-out: IZ
Bacillus subtilis [14] = experiment: Antibacterial activity against Bacillus subtilis MTCC 121 at 20 ug/ml after 24 hrs by disk diffusion method; format: functional; settings: MTCC 121, 24 h, read-out: IZ
Micrococcus luteus [15] = experiment: Antibacterial activity against Micrococcus luteus MTCC 2470 after 24 hrs by agar dilution method; format: functional; settings: MTCC 2470, 24 h

For O=C1O[C@@H](CNS(=O)(=O)c2ccc(F)c(F)c2F)CN1c1ccc(N2CCOCC2)c(F)c1, the Activity (Raoultella planticola) was “inactive”, the Activity (Escherichia coli) was “inactive” and the Activity [1] was “inactive”. For the same molecule, the Activity (Micrococcus luteus [2]) was “inactive”, the MIC (Candida albicans [3]) was 6 µg/mL (≈ 12.3 µM) and the MIC (Pseudomonas aeruginosa [4]) was 8 µg/mL (≈ 16.3 µM). The MIC (Staphylococcus aureus [5]) was 6 µg/mL (≈ 12.3 µM), the MIC (Staphylococcus [6]) was 6 µg/mL (≈ 12.3 µM) and the MIC (Bacillus subtilis [7]) was 6 µg/mL (≈ 12.3 µM).

With CC(=O)c1ccc(S(=O)(=O)NC[C@H]2CN(c3ccc(N4CCSCC4)c(F)c3)C(=O)O2)cc1 the Activity (Raoultella planticola) was “inactive”, the Activity (Pseudomonas aeruginosa [8]) was “inactive” and the Activity (Escherichia coli) was “inactive”. The Activity [1] was “inactive”, the Activity (Micrococcus luteus [2]) was “inactive” and the MIC (Candida albicans [3]) was 20 µg/mL (≈ 40.5 µM). It also gave an MIC (Staphylococcus aureus [5]) of 8 µg/mL (≈ 16.2 µM), an MIC (Staphylococcus [6]) of 8 µg/mL (≈ 16.2 µM) and an MIC (Bacillus subtilis [7]) of 10 µg/mL (≈ 20.3 µM).

With O=C1O[C@@H](CNS(=O)(=O)c2ccc(C(F)(F)F)cc2)CN1c1ccc(N2CCNCC2)c(F)c1 the zone of inhibition at 20 µg/mL (Candida albicans [9]) was 15 mm, the zone of inhibition at 20 µg/mL (Pseudomonas aeruginosa [10]) was 16 mm and the zone of inhibition at 20 µg/mL (Staphylococcus aureus [11]) was 17 mm. For the same molecule, the zone of inhibition at 20 µg/mL (Staphylococcus [12]) was 15 mm, the zone of inhibition at 20 µg/mL (Micrococcus luteus [13]) was 13 mm and the zone of inhibition at 20 µg/mL (Bacillus subtilis [14]) was 16 mm. For the same molecule, the Activity (Raoultella planticola) was “inactive”, the Activity (Escherichia coli) was “inactive” and the MIC (Candida albicans [3]) was 10 µg/mL (≈ 19.9 µM). For the same molecule, the MIC (Pseudomonas aeruginosa [4]) was 8 µg/mL (≈ 15.9 µM), the MIC (Staphylococcus aureus [5]) was 6 µg/mL (≈ 11.9 µM) and the MIC (Micrococcus luteus [15]) was 8 µg/mL (≈ 15.9 µM). For the same molecule, the MIC (Staphylococcus [6]) was 6 µg/mL (≈ 11.9 µM) and the MIC (Bacillus subtilis [7]) was 8 µg/mL (≈ 15.9 µM).

In the case of O=C1O[C@@H](CNS(=O)(=O)c2cc(S(=O)(=O)c3ccccc3)cs2)CN1c1ccc(N2CCSCC2)c(F)c1, the Activity (Raoultella planticola) is reported as “inactive”, the Activity (Escherichia coli) is reported as “inactive” and the Activity [1] is reported as “inactive”. The Activity (Micrococcus luteus [2]) was “inactive”, the MIC (Candida albicans [3]) was 8 µg/mL (≈ 13.4 µM) and the MIC (Pseudomonas aeruginosa [4]) was 8 µg/mL (≈ 13.4 µM). It also gave an MIC (Staphylococcus aureus [5]) of 6 µg/mL (≈ 10 µM), an MIC (Staphylococcus [6]) of 6 µg/mL (≈ 10 µM) and an MIC (Bacillus subtilis [7]) of 8 µg/mL (≈ 13.4 µM).

For O=C1O[C@@H](CNS(=O)(=O)c2cccc3cccnc23)CN1c1ccc(N2CCSCC2)c(F)c1, the Activity (Raoultella planticola) was “inactive”, the Activity (Escherichia coli) was “inactive” and the Activity [1] was “inactive”. The Activity (Micrococcus luteus [2]) was “inactive”, the MIC (Candida albicans [3]) was 8 µg/mL (≈ 15.9 µM) and the MIC (Pseudomonas aeruginosa [4]) was 8 µg/mL (≈ 15.9 µM). For the same molecule, the MIC (Staphylococcus aureus [5]) was 6 µg/mL (≈ 11.9 µM), the MIC (Staphylococcus [6]) was 6 µg/mL (≈ 11.9 µM) and the MIC (Bacillus subtilis [7]) was 8 µg/mL (≈ 15.9 µM).

With CC(=O)Nc1nc(C)c(S(=O)(=O)NC[C@H]2CN(c3ccc(N4CCSCC4)c(F)c3)C(=O)O2)s1 the Activity (Raoultella planticola) was “inactive”, the Activity (Escherichia coli) was “inactive” and the Activity (Micrococcus luteus [2]) was “inactive”. For the same molecule, the MIC (Candida albicans [3]) was 8 µg/mL (≈ 15.1 µM), the MIC (Pseudomonas aeruginosa [4]) was 8 µg/mL (≈ 15.1 µM) and the MIC (Staphylococcus aureus [5]) was 8 µg/mL (≈ 15.1 µM). For the same molecule, the MIC (Staphylococcus [6]) was 8 µg/mL (≈ 15.1 µM) and the MIC (Bacillus subtilis [7]) was 10 µg/mL (≈ 18.9 µM).

With O=C1O[C@@H](CNS(=O)(=O)c2cccs2)CN1c1ccc(N2CCSCC2)c(F)c1 the Activity (Raoultella planticola) was “inactive”, the Activity (Escherichia coli) was “inactive” and the Activity [1] was “inactive”. For the same molecule, the MIC (Candida albicans [3]) was 4 µg/mL (≈ 8.74 µM), the MIC (Pseudomonas aeruginosa [4]) was 4 µg/mL (≈ 8.74 µM) and the MIC (Staphylococcus aureus [5]) was 4 µg/mL (≈ 8.74 µM). The MIC (Micrococcus luteus [15]) was 6 µg/mL (≈ 13.1 µM), the MIC (Staphylococcus [6]) was 4 µg/mL (≈ 8.74 µM) and the MIC (Bacillus subtilis [7]) was 2 µg/mL (≈ 4.37 µM).

In the case of O=C1O[C@@H](CNS(=O)(=O)c2ccc(C(F)(F)F)cc2)CN1c1ccc(N2CCSCC2)c(F)c1, the Activity (Raoultella planticola) is reported as “inactive”, the Activity (Escherichia coli) is reported as “inactive” and the Activity [1] is reported as “inactive”. For the same molecule, the Activity (Micrococcus luteus [2]) was “inactive”, the MIC (Candida albicans [3]) was 8 µg/mL (≈ 15.4 µM) and the MIC (Pseudomonas aeruginosa [4]) was 8 µg/mL (≈ 15.4 µM). It also gave an MIC (Staphylococcus aureus [5]) of 8 µg/mL (≈ 15.4 µM), an MIC (Staphylococcus [6]) of 8 µg/mL (≈ 15.4 µM) and an MIC (Bacillus subtilis [7]) of 10 µg/mL (≈ 19.2 µM).

O=C1O[C@@H](CNS(=O)(=O)c2ccc(F)c(Cl)c2)CN1c1ccc(N2CCSCC2)c(F)c1 was tested, and the Activity (Raoultella planticola) was “inactive”, the Activity (Pseudomonas aeruginosa [8]) was “inactive” and the Activity (Escherichia coli) was “inactive”. The Activity [1] was “inactive”, the Activity (Micrococcus luteus [2]) was “inactive” and the MIC (Candida albicans [3]) was 20 µg/mL (≈ 39.7 µM). It also gave an MIC (Staphylococcus aureus [5]) of 8 µg/mL (≈ 15.9 µM), an MIC (Staphylococcus [6]) of 8 µg/mL (≈ 15.9 µM) and an MIC (Bacillus subtilis [7]) of 10 µg/mL (≈ 19.8 µM).

For O=C1O[C@@H](CNS(=O)(=O)c2cc(Cl)cc(Cl)c2)CN1c1ccc(N2CCOCC2)c(F)c1, the Activity (Raoultella planticola) was “inactive”, the Activity (Escherichia coli) was “inactive” and the Activity [1] was “inactive”. For the same molecule, the Activity (Micrococcus luteus [2]) was “inactive”, the MIC (Candida albicans [3]) was 8 µg/mL (≈ 15.9 µM) and the MIC (Pseudomonas aeruginosa [4]) was 40 µg/mL (≈ 79.3 µM). The MIC (Staphylococcus aureus [5]) was 8 µg/mL (≈ 15.9 µM), the MIC (Staphylococcus [6]) was 8 µg/mL (≈ 15.9 µM) and the MIC (Bacillus subtilis [7]) was 8 µg/mL (≈ 15.9 µM).

With O=C1O[C@@H](CNS(=O)(=O)c2ccc(Oc3ccccc3)cc2)CN1c1ccc(N2CCOCC2)c(F)c1 the Activity (Raoultella planticola) was “inactive”, the Activity (Pseudomonas aeruginosa [8]) was “inactive” and the Activity (Escherichia coli) was “inactive”. The Activity [1] was “inactive”, the MIC (Candida albicans [3]) was 6 µg/mL (≈ 11.4 µM) and the MIC (Staphylococcus aureus [5]) was 4 µg/mL (≈ 7.58 µM). It also gave an MIC (Micrococcus luteus [15]) of 8 µg/mL (≈ 15.2 µM), an MIC (Staphylococcus [6]) of 4 µg/mL (≈ 7.58 µM) and an MIC (Bacillus subtilis [7]) of 8 µg/mL (≈ 15.2 µM).

For CC(=O)NC[C@H]1CN(c2ccc(N3CCOCC3)c(F)c2)C(=O)O1 [LINEZOLID], the zone of inhibition at 20 µg/mL (Pseudomonas aeruginosa [10]) was 12 mm, the zone of inhibition at 20 µg/mL (Staphylococcus aureus [11]) was 28 mm and the zone of inhibition at 20 µg/mL (Staphylococcus [12]) was 18 mm. The zone of inhibition at 20 µg/mL (Micrococcus luteus [13]) was 20 mm, the zone of inhibition at 20 µg/mL (Bacillus subtilis [14]) was 10 mm and the MIC (Staphylococcus aureus [5]) was 1.5 µg/mL (≈ 4.45 µM). It also gave an MIC (Micrococcus luteus [15]) of 1 µg/mL (≈ 2.96 µM), an MIC (Staphylococcus [6]) of 1.5 µg/mL (≈ 4.45 µM) and an MIC (Bacillus subtilis [7]) of 1.5 µg/mL (≈ 4.45 µM).
